Assay results from publication PMC9574854 (Journal of Medicinal Chemistry, 2022).

Tests used:
PfPK6 = biological target: T1, PfPK6 (Plasmodium falciparum, UniProt Q8IDW1); test: KinaseSeeker split luciferase assay on PfPK6; assay type: biochemical; details: for remaining activity at 1 µM: read-out: PfPK6 PoC@1 μM; for activity on PfPK6, in words: screen at 1 μM; for LE PfPK6 (ligand efficiency): PfPK6 pIC50/number of heavy atoms in the molecule; for selectivity (preference) for PfPK6 over PfGSK3: ratio of IC50 values
T1 sequence (Q8IDW1 1-305): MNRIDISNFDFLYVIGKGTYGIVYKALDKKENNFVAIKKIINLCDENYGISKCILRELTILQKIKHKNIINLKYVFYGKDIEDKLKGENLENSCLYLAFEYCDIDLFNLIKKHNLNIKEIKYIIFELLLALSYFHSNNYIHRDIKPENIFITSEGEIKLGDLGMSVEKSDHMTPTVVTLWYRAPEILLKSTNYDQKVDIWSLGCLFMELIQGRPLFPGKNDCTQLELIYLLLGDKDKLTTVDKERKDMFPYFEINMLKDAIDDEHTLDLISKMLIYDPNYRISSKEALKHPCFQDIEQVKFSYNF

PfGSK3 = biological target: T2, PfGSK3 (Plasmodium falciparum, UniProt O77344); test: KinaseSeeker split luciferase assay on PfGSK3; assay type: biochemical; details: for fold increase in potency on PfGSK3: compared to IKK16; for activity on PfGSK3, in words: screen at 1 μM
T2 sequence (O77344 1-440): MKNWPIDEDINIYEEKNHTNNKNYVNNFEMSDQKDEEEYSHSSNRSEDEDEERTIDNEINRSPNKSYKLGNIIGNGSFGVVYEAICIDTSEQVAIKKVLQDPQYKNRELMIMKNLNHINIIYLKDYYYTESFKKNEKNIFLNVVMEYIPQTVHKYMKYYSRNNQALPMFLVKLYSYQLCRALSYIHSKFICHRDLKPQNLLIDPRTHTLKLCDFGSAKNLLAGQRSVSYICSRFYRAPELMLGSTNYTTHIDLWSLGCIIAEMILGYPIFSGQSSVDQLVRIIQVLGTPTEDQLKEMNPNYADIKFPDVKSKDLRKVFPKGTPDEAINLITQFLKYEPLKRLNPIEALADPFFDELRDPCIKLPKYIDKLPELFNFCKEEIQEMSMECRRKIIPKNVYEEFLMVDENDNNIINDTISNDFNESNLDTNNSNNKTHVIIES
Method in brief: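 Split-luciferase binding assay: lysate with Cfluc-PfGSK3 fusion plus Fos-Nfluc, incubated 2 h with test compound in DMSO (or DMSO control) and a kinase-specific probe. Luminescence was read immediately after luciferin reagent. % inhibition = (control − sample)/control × 100. Compounds were first counter-screened against split luciferase, then screened at 1 μM.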

Pf3D7 = details: read-out: Pf3D7 blood stage EC50; blood stage proliferation; cited from earlier work
468 human kinases = test: DiscoverX KINOMEscan panel, selectivity score; assay type: binding; details: for no. of kinase hits: 1 μM, 468 human kinases, PoC ≤10% (>90% inhibition); for reduction in selectivity: S10 (1 μM) compared to IKK16
HepG2 cells = test: HepG2 CellTiter-Glo cytotoxicity assay; assay type: cell-based, human; details: HepG2, 2 μM
Method in brief: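 HepG2 cells were grown in DMEM with 10% FBS, 1% NEAA and 1% L-glutamine, without antibiotics. They were seeded at 4000 cells/well and left overnight at 37 °C, 5% CO₂. Test compound was added at 200 nM or 2 μM, in quadruplicate, with DMSO held constant, for 48 h. Viability was read by CellTiter-Glo 2 luminescence. % viability is the average of two experiments.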

[1] = in words; cited from earlier work
[2] = rats, in words; cited from earlier work
PfCDPK1 = details: read-out: PfCDPK1 IC50; cited from earlier work

SMILES: O=C(c1ccc(Nc2nccc(-c3ccc(COCC(F)(F)F)s3)n2)cc1)N1CCC(N2CCCC2)CC1 [Compound 18m, (4-(Pyrrolidin-1-yl)piperidin-1-yl)(4-((4-(5-((2,2,2-trifluoroethoxy)methyl)thiophen-2-yl)pyrimidin-2-yl)amino)phenyl)methanone]
- fold increase in potency on PfPK6 (PfPK6; compared to its alcohol counterpart (18l)): ~2 fold

SMILES: CN1CCN(CCCNC(=O)c2ccc(Nc3nccc(-c4cc5ccccc5s4)n3)cc2)CC1 [Compound 9f, 4-((4-(Benzo[b]thiophen-2-yl)pyrimidin-2-yl)amino)-N-(3-(4-methylpiperazin-1-yl)propyl)benzamide]
- fold increase in potency on PfGSK3 (PfGSK3): 2 fold
- fold increase in potency on PfPK6 (PfPK6; compared to IKK16): ~3 fold

SMILES: Cc1cn2c(-c3ccnc(NCC4CC4)n3)c(-c3ccc(F)c(NS(C)(=O)=O)c3)nc2cc1CN(C)C [ML10]
- EC50 (Pf3D7): 2.1 nM

SMILES: Cc1cnc(Nc2ccc(C(=O)NCCCN3CCOCC3)cc2)nc1-c1ccc(Cl)s1 [Compound 23g, 4-((4-(5-Chlorothiophen-2-yl)-5-methylpyrimidin-2-yl)amino)-N-(3-morpholinopropyl)benzamide]
- activity on PfGSK3, in words (PfGSK3): did not show significant activity

SMILES: O=C(O)c1ccc(Nc2nccc(-c3cc4ccccc4s3)n2)cc1 [Compound 6, 4-((4-(Benzo[b]thiophen-2-yl)pyrimidin-2-yl)amino)benzoic acid]
- remaining activity at 1 µM (PfPK6): 100%

SMILES: O=C(NCCCN1CCOCC1)c1ccc(Nc2nccc(-c3cc4ccccc4s3)n2)cc1 [Compound 9g, 4-((4-(Benzo[b]thiophen-2-yl)pyrimidin-2-yl)amino)-N-(3-morpholinopropyl)benzamide]
- no. of kinase hits (468 human kinases): 32

SMILES: c1ccc(Nc2nccc(-c3cc4ccccc4s3)n2)cc1 [Compound 4a, 4-(Benzo[b]thiophen-2-yl)-N-phenylpyrimidin-2-amine]
- activity on PfGSK3, in words (PfGSK3): failed to inhibit
- remaining activity at 1 µM (PfPK6): 100%
- activity on PfPK6, in words (PfPK6): failed to inhibit

SMILES: O=C(c1ccc(Nc2nccc(-c3cccs3)n2)cc1)N1CCC(N2CCCC2)CC1 [Compound 18c, (4-(Pyrrolidin-1-yl)piperidin-1-yl)(4-((4-(thiophen-2-yl)pyrimidin-2-yl)amino)phenyl)methanone]
- activity on PfGSK3, in words (PfGSK3): inactivity

SMILES: O=C(c1ccc(Nc2nccc(-c3cc4ccccc4s3)n2)cc1)N1CCC(N2CCCCC2)CC1 [Compound 9b, [1,4′-Bipiperidin]-1′-yl(4-((4-(benzo[b]thiophen-2-yl)pyrimidin-2-yl)amino)phenyl)methanone]
- fold increase in potency on PfPK6 (PfPK6; compared to IKK16): ~4 fold

SMILES: O=C(c1ccc(Nc2nccc(-c3ccc(Cl)s3)n2)cc1)N1CCC(N2CCCC2)CC1 [Compound 18j, (4-((4-(5-Chlorothiophen-2-yl)pyrimidin-2-yl)amino)phenyl)(4-(pyrrolidin-1-yl)piperidin-1-yl)methanone]
- LE PfPK6 (ligand efficiency) (PfPK6): 0.30

SMILES: Cc1ccc(-c2nc(Nc3ccc(C(=O)NCCCN4CCOCC4)cc3)ncc2Cl)s1 [Compound 23f, 4-((5-Chloro-4-(5-methylthiophen-2-yl)pyrimidin-2-yl)amino)-N-(3-morpholinopropyl)benzamide]
- IC50 (PfGSK3): < 100 nM

SMILES: O=C(c1ccc(Nc2ncc(Cl)c(-c3ccc(Cl)s3)n2)cc1)N1CCC(N2CCCC2)CC1 [Compound 23d, (4-((5-Chloro-4-(5-chlorothiophen-2-yl)pyrimidin-2-yl)amino)phenyl)(4-(pyrrolidin-1-yl)piperidin-1-yl)methanone]
- no. of kinase hits (468 human kinases): 103

SMILES: Cc1ccc(-c2nc(Nc3ccc(C(=O)N4CCC(N5CCCC5)CC4)cc3)ncc2C)s1 [Compound 23a, (4-((5-Methyl-4-(5-methylthiophen-2-yl)pyrimidin-2-yl)amino)phenyl)(4-(pyrrolidin-1-yl)piperidin-1-yl)methanone]
- activity on PfGSK3, in words (PfGSK3): did not reach our threshold

SMILES: Cn1cc(NC(=O)c2ccc(Nc3nccc(-c4cc5ccccc5s4)n3)cc2)cn1 [Compound 9k, 4-((4-(Benzo[b]thiophen-2-yl)pyrimidin-2-yl)amino)-N-(1-methyl-1H-pyrazol-4-yl)benzamide]
- activity on PfGSK3, in words (PfGSK3): no activity
- activity on PfPK6, in words (PfPK6): no activity

SMILES: Cc1cnc(Nc2ccc(C(=O)N3CCC(N4CCCC4)CC3)cc2)nc1-c1cc2ccccc2s1 [Compound 18n, (4-((4-(Benzo[b]thiophen-2-yl)-5-methylpyrimidin-2-yl)amino)phenyl)(4-(pyrrolidin-1-yl)piperidin-1-yl)methanone]
- more cytotoxicity than IKK16 (HepG2 cells): ~40%
- no. of kinase hits (468 human kinases): 100
- reduction in selectivity (468 human kinases): ~2 fold
- fold increase in potency on PfPK6 (PfPK6; compared to IKK16): 9 fold
- selectivity (preference) for PfPK6 over PfGSK3 (PfPK6): ~16 fold

SMILES: c1ccc(CNc2nccc(-c3cc4ccccc4s3)n2)cc1 [Compound 4h, 4-(Benzo[b]thiophen-2-yl)-N-benzylpyrimidin-2-amine]
- activity on PfGSK3, in words (PfGSK3): inactive
- remaining activity at 1 µM (PfPK6): 100%
- activity on PfPK6, in words (PfPK6): inactive

SMILES: Clc1cccc(Nc2nccc(-c3cc4ccccc4s3)n2)c1 [Compound 4c, 4-(Benzo[b]thiophen-2-yl)-N-(3-chlorophenyl)pyrimidin-2-amine]
- remaining activity at 1 µM (PfPK6): 100%

SMILES: O=C(c1ccc(Nc2nccc(-c3ccc(-c4ccccc4)s3)n2)cc1)N1CCC(N2CCCC2)CC1 [Compound 18k, (4-((4-(5-Phenylthiophen-2-yl)pyrimidin-2-yl)amino)phenyl)(4-(pyrrolidin-1-yl)piperidin-1-yl)methanone]
- activity on PfGSK3, in words (PfGSK3): inactive

SMILES: O=C(NCCCN1CCOCC1)c1ccc(Nc2ncc(Cl)c(-c3ccc(Cl)s3)n2)cc1 [Compound 23e, 4-((5-Chloro-4-(5-chlorothiophen-2-yl)pyrimidin-2-yl)amino)-N-(3-morpholinopropyl)benzamide]
- no. of kinase hits (468 human kinases): 64
- reduction of promiscuity (kinase hits) (468 human kinases; compared to 23d, from 103 to 64 kinase hits): ~40%
- IC50 (PfGSK3): < 100 nM

SMILES: O=C(c1ccc(Nc2nccc(-c3cc4ccccc4s3)n2)cc1)N1CCC(N2CCCC2)CC1 [IKK16, reference compound]
- no. of kinase hits (468 human kinases): 41
- toxicity in a resazurin-based cell viability assay [1]: low toxicity
- oral bioavailability [2]: orally bioavailable
- LE PfPK6 (ligand efficiency) (PfPK6): 0.26

SMILES: COc1cccc(Nc2nccc(-c3cc4ccccc4s3)n2)c1 [Compound 4f, 4-(Benzo[b]thiophen-2-yl)-N-(3-methoxyphenyl)pyrimidin-2-amine]
- remaining activity at 1 µM (PfPK6): 100%

SMILES: O=C(NC1CC1)c1ccc(Nc2nccc(-c3cc4ccccc4s3)n2)cc1 [Compound 9j, 4-((4-(Benzo[b]thiophen-2-yl)pyrimidin-2-yl)amino)-N-cyclopropylbenzamide]
- fold increase in potency on PfGSK3 (PfGSK3): roughly 2 fold

SMILES: N[C@H]1CC[C@H](Nc2nc(Nc3ccc(C(=O)N4CCCCC4)cc3)c3ncn(-c4cccc(F)c4)c3n2)CC1 [Purfalcamine]
- IC50 (PfCDPK1): 17 nM

SMILES: Clc1ccccc1Nc1nccc(-c2cc3ccccc3s2)n1 [Compound 4d, 4-(Benzo[b]thiophen-2-yl)-N-(2-chlorophenyl)pyrimidin-2-amine]
- remaining activity at 1 µM (PfPK6): 100%

SMILES: COc1ccccc1Nc1nccc(-c2cc3ccccc3s2)n1 [Compound 4g, 4-(Benzo[b]thiophen-2-yl)-N-(2-methoxyphenyl)pyrimidin-2-amine]
- remaining activity at 1 µM (PfPK6): 100%

SMILES: O=C(c1ccc(Nc2nccc(-c3ccco3)n2)cc1)N1CCC(N2CCCC2)CC1 [Compound 18e, (4-((4-(Furan-2-yl)pyrimidin-2-yl)amino)phenyl)(4-(pyrrolidin-1-yl)piperidin-1-yl)methanone]
- activity on PfGSK3, in words (PfGSK3): inactive
- fold decrease in potency on PfPK6 (PfPK6; compared to thiophene 18c): more than 3 fold

SMILES: O=C(c1ccc(Nc2ncc(Cl)c(-c3cc4ccccc4s3)n2)cc1)N1CCC(N2CCCC2)CC1 [Compound 18r, (4-((4-(Benzo[b]thiophen-2-yl)-5-chloropyrimidin-2-yl)amino)phenyl)(4-(pyrrolidin-1-yl)piperidin-1-yl)methanone]
- no. of kinase hits (468 human kinases): 88
- reduction in selectivity (468 human kinases): ~2 fold
- fold increase in potency on PfPK6 (PfPK6; compared to IKK16): 20 fold
- selectivity (preference) for PfPK6 over PfGSK3 (PfPK6): 9 fold
